ChEMBL document CHEMBL3862014, “Synthesis and anti-inflammatory activity of paeonol analogues in the murine model of complete Freund's adjuvant induced arthritis” (Bioorg Med Chem Lett, 2016)
The source made the active and inactive calls. The rule behind the calls is not given here.

How the values were obtained:
[1] = Antioxidant activity assessed as superoxide radical scavenging activity measured every 30 secs for 6 mins in presence of superoxide generator pyrogallol; type: functional
Summary of the method: (§1)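 In vitro radical scavenging was reported as IC50 (mM) alongside a positive control. Data are mean ± s, n = 6, with experiments run in triplicate.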

[2] = Antioxidant activity assessed as DPPH radical scavenging activity incubated for 30 mins in dark; type: functional; summary of the method: as §1
[3] = Antioxidant activity assessed as hydroxyl radical scavenging activity measured 10 mins after H2O2 addition by pyronin B dye based assay; type: functional; summary of the method: as §1
[4] = Antioxidant activity assessed as ABTS radical scavenging activity after 6 mins by spectrophotometric analysis; type: functional; summary of the method: as §1
[5] = Solubility of the compound in water; type: physicochemical; settings: buffer
[6] = tested on: Mus musculus; experiment: Antiinflammatory activity in Kunming mouse CFA-induced arthritis model assessed as COX-2 level in serum at 100 mg/kg/day, po for 1 week administered on day 8 post CFA induction by ELISA (reference value: 85.3 +/- 0.1 ng/L); type: functional
[7] = tested on: Mus musculus; experiment: Antiinflammatory activity in Kunming mouse CFA-induced arthritis model assessed as inhibition of paw swelling at 100 mg/kg/day, po for 1 week administered on day 8 post CFA induction measured every 2 days during compound dosing; type: functional
Summary of the method: (§2)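 Dosing began seven days after the model was established, at 100 mg·kg⁻¹·d⁻¹ (high) or 25 mg·kg⁻¹·d⁻¹ (low). Inhibition of paw swelling was expressed in %, with celecoxib as reference group.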

[8] = tested on: Mus musculus; experiment: Antiinflammatory activity in Kunming mouse CFA-induced arthritis model assessed as COX-2 level in serum at 25 mg/kg/day, po for 1 week administered on day 8 post CFA induction by ELISA (reference value: 85.3 +/- 0.1 ng/L); type: functional
[9] = tested on: Mus musculus; experiment: Antiinflammatory activity in Kunming mouse CFA-induced arthritis model assessed as PGE2 level in serum at 100 mg/kg/day, po for 1 week administered on day 8 post CFA induction by ELISA (reference value: 207 +/- 2.1 ng/L); type: functional
[10] = tested on: Mus musculus; experiment: Antiinflammatory activity in Kunming mouse CFA-induced arthritis model assessed as PGE2 level in serum at 25 mg/kg/day, po for 1 week administered on day 8 post CFA induction by ELISA (reference value: 207 +/- 2.1 ng/L); type: functional
[11] = tested on: Mus musculus; experiment: Antioxidant activity in Kunming mouse CFA-induced arthritis model assessed as malondialdehyde level in serum at 100 mg/kg/day, po for 1 week administered on day 8 post CFA induction by ELISA (reference value: 15.5 +/- 1.1 nmol/ml); type: functional
[12] = tested on: Mus musculus; experiment: Antioxidant activity in Kunming mouse CFA-induced arthritis model assessed as malondialdehyde level in serum at 25 mg/kg/day, po for 1 week administered on day 8 post CFA induction by ELISA (reference value: 15.5 +/- 1.1 nmol/ml); type: functional
[13] = tested on: Mus musculus; experiment: Antioxidant activity in Kunming mouse CFA-induced arthritis model assessed as total antioxidant capacity in serum at 100 mg/kg/day, po for 1 week administered on day 8 post CFA induction by ELISA (reference value: 2.9 +/- 0.5 U/ml); type: functional
[14] = tested on: Mus musculus; experiment: Antioxidant activity in Kunming mouse CFA-induced arthritis model assessed as total antioxidant capacity in serum at 25 mg/kg/day, po for 1 week administered on day 8 post CFA induction by ELISA (reference value: 2.9 +/- 0.5 U/ml); type: functional
[15] = tested on: Mus musculus; experiment: Antioxidant activity in Kunming mouse CFA-induced arthritis model assessed as superoxide dismutase activity in serum at 100 mg/kg/day, po for 1 week administered on day 8 post CFA induction by ELISA (reference value: 66.7 +/- 0.9 U/ml); type: functional
[16] = tested on: Mus musculus; experiment: Antioxidant activity in Kunming mouse CFA-induced arthritis model assessed as superoxide dismutase activity in serum at 25 mg/kg/day, po for 1 week administered on day 8 post CFA induction by ELISA (reference value: 66.7 +/- 0.9 U/ml); type: functional
[17] = tested on: Mus musculus; experiment: Antiinflammatory activity in Kunming mouse CFA-induced arthritis model assessed as inhibition of paw swelling at 25 mg/kg/day, po for 1 week administered on day 8 post CFA induction measured every 2 days during compound dosing; type: functional, organism-based; summary of the method: as §2
[18] = tested on: Mus musculus; experiment: Antiinflammatory activity in Kunming mouse CFA-induced arthritis model assessed as inhibition of paw swelling at 100 mg/kg/day, po for 1 week administered on day 8 post CFA induction measured after day 3 during compound dosing; type: functional, organism-based; summary of the method: as §2
[19] = tested on: Mus musculus; experiment: Antiinflammatory activity in Kunming mouse CFA-induced arthritis model assessed as COX-2 level in serum at 30 mg/kg/day, po for 1 week administered on day 8 post CFA induction by ELISA (reference value: 85.3 +/- 0.1 ng/L); type: functional
[20] = tested on: Mus musculus; experiment: Antiinflammatory activity in Kunming mouse CFA-induced arthritis model assessed as PGE2 level in serum at 30 mg/kg/day, po for 1 week administered on day 8 post CFA induction by ELISA (reference value: 207 +/- 2.1 ng/L); type: functional
[21] = tested on: Mus musculus; experiment: Antioxidant activity in Kunming mouse CFA-induced arthritis model assessed as malondialdehyde level in serum at 30 mg/kg/day, po for 1 week administered on day 8 post CFA induction by ELISA (reference value: 15.5 +/- 1.1 nmol/ml); type: functional
[22] = tested on: Mus musculus; experiment: Antioxidant activity in Kunming mouse CFA-induced arthritis model assessed as total antioxidant capacity in serum at 30 mg/kg/day, po for 1 week administered on day 8 post CFA induction by ELISA (reference value: 2.9 +/- 0.5 U/ml); type: functional
[23] = tested on: Mus musculus; experiment: Antioxidant activity in Kunming mouse CFA-induced arthritis model assessed as superoxide dismutase activity in serum at 30 mg/kg/day, po for 1 week administered on day 8 post CFA induction by ELISA (reference value: 66.7 +/- 0.9 U/ml); type: functional
[24] = tested on: Mus musculus; experiment: Antiinflammatory activity in Kunming mouse CFA-induced arthritis model assessed as inhibition of paw swelling at 30 mg/kg/day, po for 1 week administered on day 8 post CFA induction measured every 2 days during compound dosing; type: functional, organism-based

SMILES | IC50 [1] [mM] | IC50 [2] [mM] | IC50 [3] [mM] | IC50 [4] [mM] | further results
CCCCCCCCCCCCOc1cc(OC)ccc1C(C)=O | 28.5 | 37.4 | 65.6 | 40.7 | –
CCCCCCCCOc1cc(OC)c(Br)cc1C(C)=O | 30.9 | 39 | 38.1 | 32 | –
CCCCCCCCCCCCCCOc1cc(OC)ccc1C(C)=O | 35.9 | 43.6 | 57 | 38 | –
CCCCCCCCCCOc1cc(OC)c(Br)cc1C(C)=O | 15 | 35.1 | 29.7 | 34.7 | –
CCOc1cc(OC)c(Br)cc1C(C)=O | 37.9 | 46.8 | 57.7 | 36 | solubility [5]: Soluble
CCCCCCCCCCOc1cc(OC)ccc1C(C)=O | 26.6 | 40.1 | 57.4 | 41.7 | –
CCCCCCCCOc1cc(OC)ccc1C(C)=O | 21.2 | 40 | 69.4 | 38.3 | –
COc1ccc(C(C)=O)c(O)c1 [PAEONOL] | 5.8 | 42.8 | 0.2 | 16 | Activity [6]: 61.1 ng/L; inhibition [7]: Active; Activity [8]: 66.2 ng/L; Activity [9]: 137.1 ng/L; Activity [10]: 155.5 ng/L; Activity [11]: 7.9 nmol/mL; Activity [12]: 8.9 nmol/mL; Activity [13]: 4.1 U/ml; Activity [14]: 4.6 U/ml; Activity [15]: 68.1 U/ml; Activity [16]: 62.5 U/ml; solubility [5]: Soluble; inhibition [17]: Active
CCCCCCOc1cc(OC)c(Br)cc1C(C)=O | 34 | 42.4 | 53.1 | 35.7 | –
CCCCCCCCCCCCCCOc1cc(OC)c(Br)cc1C(C)=O | 6.8 | 16.1 | 13.2 | 8.7 | –
CCCCCCCCCCCCCCCCOc1cc(OC)ccc1C(C)=O | 39.4 | 39.4 | 61.5 | 36.3 | Activity [6]: 64.4 ng/L; inhibition in vivo at 100 mg/kg/day [7]: 65%; inhibition [18]: Active; Activity [8]: 65.2 ng/L; Activity [9]: 159.4 ng/L; Activity [10]: 182.2 ng/L; Activity [11]: 8.8 nmol/mL; Activity [12]: 9.7 nmol/mL; Activity [13]: 16.9 U/ml; Activity [14]: 11.1 U/ml; Activity [15]: 80.7 U/ml; Activity [16]: 72.1 U/ml; inhibition [17]: Active
Cc1ccc(-c2cc(C(F)(F)F)nn2-c2ccc(S(N)(=O)=O)cc2)cc1 [CELECOXIB] | – | – | – | – | Activity [19]: 61.6 ng/L; Activity [20]: 135.3 ng/L; Activity [21]: 7.3 nmol/mL; Activity [22]: 6.3 U/ml; Activity [23]: 78 U/ml; inhibition [24]: Active
CCCCCCOc1cc(OC)ccc1C(C)=O | 18 | 42.6 | 84.4 | 42.1 | –

Further compounds by falling IC50 [1], results first:

IC50 [1] [mM] | IC50 [2] [mM] | IC50 [3] [mM] | IC50 [4] [mM] | SMILES | further results
38.2 | 42.3 | 56.9 | 34.1 | CCCCOc1cc(OC)c(Br)cc1C(C)=O | –
15.6 | 41.8 | 3 | 31.4 | COc1cc(O)c(C(C)=O)cc1Br | Activity [6]: 57.6 ng/L; inhibition [7]: Active; Activity [8]: 65.4 ng/L; Activity [9]: 142.3 ng/L; Activity [10]: 179.5 ng/L; Activity [11]: 6.4 nmol/mL; Activity [12]: 9.9 nmol/mL; Activity [13]: 6 U/ml; Activity [14]: 3.8 U/ml; Activity [15]: 78.1 U/ml; Activity [16]: 76.3 U/ml; inhibition [17]: Active
15.6 | 43.3 | 57.2 | 36.3 | CCCCOc1cc(OC)ccc1C(C)=O | –
10.6 | 29.5 | 23.1 | 32.7 | CCCCCCCCCCCCOc1cc(OC)c(Br)cc1C(C)=O | –
6.6 | 39.6 | 35.3 | 37.7 | CCOc1cc(OC)ccc1C(C)=O | solubility [5]: Soluble
1.8 | 6.5 | 0.1 | 4.6 | CCCCCCCCCCCCCCCCOc1cc(OC)c(Br)cc1C(C)=O | Activity [6]: 64.7 ng/L; inhibition in vivo at 100 mg/kg/day [7]: 45%; Activity [8]: 63.9 ng/L; Activity [9]: 150.1 ng/L; Activity [10]: 189.3 ng/L; Activity [11]: 5.8 nmol/mL; Activity [12]: 7.5 nmol/mL; Activity [13]: 11.6 U/ml; Activity [14]: 6.5 U/ml; Activity [15]: 76.2 U/ml; Activity [16]: 73.9 U/ml; inhibition [17]: Active
0.6 | 0.2 | 0.2 | 0.3 | Cc1c(C)c2c(c(C)c1O)CCC(C)(C(=O)O)O2 (centres undefined) [TROLOX] | –
